Data: ChEMBL document CHEMBL4043076, “Hormonemate Derivatives from Dothiora sp., an Endophytic Fungus” (J Nat Prod, 2017)

How the values were obtained:
Type in all cases: functional, cell-based
MIA PaCa-2 = test: Cytotoxicity against human MIAPaCa2 cells assessed as reduction in cell viability incubated for 24 hrs by MTT assay; conditions: MIA PaCa-2, 24 h
In short: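 MiaPaca_2 (ATCC CRL-1420) cultured in DMEM with 10% FBS, 2.5% horse serum, 1% L-glutamine and 1% penicillin/streptomycin at 37 °C, 5% CO2. Seeding was 20000 cells/well for the 24 h assay. Compounds were tested in triplicate over 10 two-fold dilutions from a 40 μg/mL top concentration, with 0.5% DMSO as negative control. MTT reduction was used for IC50.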

HepG2 = test: Cytotoxicity against human HepG2 cells assessed as reduction in cell viability incubated for 24 hrs by MTT assay; conditions: HepG2, 24 h
In short: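 HepG2 (ATCC) grown in Eagle's MEM with 10% FBS, 2 mM L-glutamine, 1 mM sodium pyruvate and 100 μM nonessential amino acids at 37 °C, 5% CO2. Seeded at 20000 cells/well for the 24 h assay. Compounds were run in triplicate at 10 two-fold dilutions from 40 μg/mL, with 0.5% DMSO maximum. Viability was read by MTT reduction and IC50 determined.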

MCF7 = test: Cytotoxicity against human MCF7 cells assessed as reduction in cell viability incubated for 24 hrs by MTT assay; conditions: MCF7, 24 h
In short: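 MCF-7 (ATCC HTB-22) kept in MEM with 10% FBS, glutamine, pyruvate and nonessential amino acids plus 0.01 mg/mL bovine insulin at 37 °C, 5% CO2. Plated at 30000 cells/well for the 24 h exposure. Triplicate 10-point, 2-fold serial dilutions from 40 μg/mL were used, with DMSO ≤0.5%. MMS served as positive control. The MTT viability read-out gave the IC50.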

CC[C@H](C)[C@@H](O)C(=O)O[C@@H](C(=O)O[C@@H](C(=O)O[C@@H](C(=O)O[C@@H](C(=O)OC[C@@H](O)[C@@H](O)[C@H](O)[C@H](O)CO)[C@@H](C)CC)[C@@H](C)CC)[C@@H](C)CC)[C@@H](C)CC
IC50 (MIA PaCa-2): > 53.2 µM | IC50 (HepG2): > 53.2 µM | IC50 (MCF7): 24.3 µM

CC[C@H](C)[C@@H](O)C(=O)O[C@@H](C(=O)O[C@@H](C(=O)O[C@@H](C(=O)OC[C@@H](O)[C@@H](O)[C@H](O)CO)[C@@H](C)CC)[C@@H](C)CC)[C@@H](C)CC
IC50 (MIA PaCa-2): > 65.7 µM | IC50 (HepG2): > 65.7 µM | IC50 (MCF7): > 65.7 µM

COc1cccc2c1C(=O)c1c(O)c3c(c(O)c1C2=O)C[C@@](O)(C(=O)CO)C[C@@H]3O[C@H]1C[C@H](N)[C@H](O)[C@H](C)O1 [DOXORUBICIN]
IC50 (MIA PaCa-2): 1.9 µM | IC50 (HepG2): 0.2 µM

CC[C@H](C)[C@@H](O)C(=O)O[C@@H](C(=O)O[C@@H](C(=O)O[C@@H](C(=O)O[C@@H](C(=O)O[C@H](CO)[C@@H](O)[C@H](O)[C@H](O)CO)[C@@H](C)CC)[C@@H](C)CC)[C@@H](C)CC)[C@@H](C)CC
IC50 (MIA PaCa-2): > 53.2 µM | IC50 (HepG2): 36.2 µM | IC50 (MCF7): 18.3 µM

CC[C@H](C)[C@@H](O)C(=O)O[C@@H](C(=O)O[C@@H](C(=O)O[C@@H](C(=O)O[C@@H](C(=O)O[C@@H]([C@H](O)[C@H](O)CO)[C@H](O)CO)[C@@H](C)CC)[C@@H](C)CC)[C@@H](C)CC)[C@@H](C)CC
IC50 (MIA PaCa-2): > 53.2 µM | IC50 (HepG2): > 53.2 µM | IC50 (MCF7): 27.8 µM

CC[C@H](C)[C@@H](O)C(=O)O[C@@H](C(=O)O[C@@H](C(=O)O[C@@H](C(=O)O[C@@H](C(=O)OC[C@@H](O)[C@@H](O)[C@H](O)CO)[C@@H](C)CC)[C@@H](C)CC)[C@@H](C)CC)[C@@H](C)CC
IC50 (MIA PaCa-2): > 55.4 µM | IC50 (HepG2): 29 µM | IC50 (MCF7): 15.6 µM

CC[C@H](C)[C@@H](O)C(=O)O[C@@H](C(=O)O[C@@H](C(=O)O[C@@H](C(=O)O[C@@H](C(=O)OC[C@@H](O)[C@@H](O)CO)[C@@H](C)CC)[C@@H](C)CC)[C@@H](C)CC)[C@@H](C)CC
IC50 (MIA PaCa-2): > 57.8 µM | IC50 (HepG2): 28.7 µM | IC50 (MCF7): 11.1 µM

CC[C@H](C)[C@@H](O)C(=O)O[C@@H](C(=O)O[C@@H](C(=O)O[C@@H](C(=O)O[C@@H](C(=O)O[C@H](CO)[C@@H](O)[C@H](O)CO)[C@@H](C)CC)[C@@H](C)CC)[C@@H](C)CC)[C@@H](C)CC
IC50 (MIA PaCa-2): 36.4 µM | IC50 (HepG2): 26.2 µM | IC50 (MCF7): 19 µM
